T cell HTS: T cell immune modulation candidate; actives 0.068% (n = 330,000); 2C CD8+ T cell-vesicle binding, flow cytometry; active compounds read low; response (vesicle binding), % at 7 µM; AID 2052;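 active means response, share of CD8 T cells binding vesicles, and their 90th percentile fluorescence all below set limits, cut at about 80% in these data, passing the limit was not always enough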;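 further: values below 100% mean blocked vesicle binding to the CD8+ T cells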
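System: murine 2C transgenic CD8+ T lymphocytes; also added: QL9-loaded Drosophila micro-vesicles; times: binding 1.5 h at 37 °C; measured by: flow cytometry, PE anti-B7-1 (FL2) versus Alexa647 anti-CD8 (FL8), PFA-fixed; control set: Peptide-free naked vesicles (low) and QL9 vesicles with 0.7% DMSO vehicle (high)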
p-CIP stab down: lowers stability of the mouse p/CIP coactivator protein; decrease of EGFP signal, % at 10 µM; actives 0.01% (n = 290,000); F442A p/CIP-EGFP cells, EGFP fluorescence, 16 h; AID 1984; Q05BA5;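 active means EGFP signal decrease of at least 30% at 10 µM or well 3 SD below plate mean, unless failing retest; inactive means the rest, including hits failing retest or dose response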
CHT PAM: allosterically activates the human high affinity choline transporter; Q9GZV3; actives 0.49% (n = 310,000); CHT-expressing cells, membrane potential dye, choline EC20; active compounds read high; LV-AA mutant CHT in HEK293 cells; AID 488977; B-score at 10 µM;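 active means initial fluorescence not abnormally high and integrated response B-score, plate-corrected, over 3 SD above library mean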
Target sequence (Q9GZV3 whole entry, looked up): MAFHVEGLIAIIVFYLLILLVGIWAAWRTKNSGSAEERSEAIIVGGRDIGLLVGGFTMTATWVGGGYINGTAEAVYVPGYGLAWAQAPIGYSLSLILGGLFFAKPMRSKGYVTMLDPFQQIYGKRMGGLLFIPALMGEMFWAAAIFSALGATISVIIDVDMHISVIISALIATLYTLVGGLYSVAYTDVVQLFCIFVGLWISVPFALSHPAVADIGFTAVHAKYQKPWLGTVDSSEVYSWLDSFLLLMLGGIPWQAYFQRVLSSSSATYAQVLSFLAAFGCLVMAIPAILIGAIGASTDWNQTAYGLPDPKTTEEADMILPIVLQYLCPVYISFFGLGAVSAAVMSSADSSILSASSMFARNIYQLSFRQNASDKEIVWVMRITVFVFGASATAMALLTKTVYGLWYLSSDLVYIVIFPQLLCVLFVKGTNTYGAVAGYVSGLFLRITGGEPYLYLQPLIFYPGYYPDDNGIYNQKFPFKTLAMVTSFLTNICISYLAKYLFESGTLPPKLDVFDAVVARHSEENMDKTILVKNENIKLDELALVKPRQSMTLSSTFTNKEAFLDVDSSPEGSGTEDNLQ
Pemphigus Ab inh: human desmoglein-3 autoantibody binding inhibition | DSG3-coupled beads, scFv-anti-DSG3-GFP binding, flow cytometry; active compounds read low | binding (percent of control), % at 10 µM | actives 0.48% (n = 310,000) | AID 588358;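 active means binding more than 3 SD below its plate's average and above zero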;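 further: hits lower antibody fragment binding to DSG3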
CHT inh: inhibits the human high affinity choline transporter; Q9GZV3; CHT-expressing cells, membrane potential dye, choline response; active compounds read low; B-score at 10 µM; actives 0.86% (n = 310,000); AID 488975;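 active means B-score over 3 SD under the library average, and starting fluorescence ratio not unusually high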;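 further: choline stimulus applied at its EC90 after an EC20 pre-addition; B-score computed on integrated fluorescence ratio after choline addition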
GPR7 antag: human neuropeptides B/W receptor 1 antagonism. actives 1.1% (n = 290,000). GPR7-expressing cells, fluorescence antagonist assay. AID 1861. inhibition, % at 4.4 µM. P48145; in the data active means inhibition above about 16%, passing the limit was not always enough;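 further: cells stimulated with the agonist NPW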
CHT act confirm: confirmation of human choline transporter (CHT) activators; shares compounds with CHT PAM; CHT-expressing cells, membrane potential dye fluorescence (FDSS); % of choline EC20–EC90 response window; HEK293 expressing CHT LV-AA mutant; choline added at its EC20; activation, % at 10 µM; actives 91% (n = 2,500);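 active means primary screen active, with duplicate mean activation above negative control mean plus 3 SD, cut at about 11% in these data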
HEK293 MP dye: activity in parental HEK293 cells lacking CHT. shares compounds with CHT PAM. membrane potential dye fluorescence (FDSS); measured after EC20 choline addition. ratio readout change at 10 µM, hits read low. actives 62% (n = 2,500);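 active means duplicate-averaged ratio beyond 3 SD from buffer wells, up or down, though filed actives are nearly all decreases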
Hits are given with their value; 0 = inactive; - = not tested or not shown. Rows were chosen to be rich in hits. Some 2.3% of all compounds tested hit in one or more screens of this group.

SMILES	T cell HTS	p-CIP stab down	CHT PAM	Pemphigus Ab inh	CHT inh	GPR7 antag	CHT act confirm	HEK293 MP dye
N/C(=N\OC(=O)c1ccccc1)C(Cc1ccccc1)C(=O)NOC(=O)c1ccccc1 (centres undefined)	-	-	-	0	-	-	-	-
COc1cc(OC)c(OC)cc1/C=N/NC(=O)C[n+]1ccccc1	0	0	0	0	0	0	51	-42
CC(C)(C)OC(=O)n1cc(C(=O)c2ccccc2O)cn1	0	0	0	0	0	0	-	-
COc1ccc([N+](=O)[O-])cc1NC(=O)CSCc1ccc(Br)cc1	0	0	0	0	0	0	-	-
CC(C)CC(c1nnnn1C(C)C)N1CCN(c2cccc(Cl)c2)CC1 (centres undefined)	0	0	0	-	0	0	26	0
Cc1nc2c3cc(Cl)ccc3n(CCN3CCOCC3)c2s1	0	0	0	-	0	0	15	0
O=c1oc(-c2ccc(Cl)cc2[N+](=O)[O-])nc2ccccc12	-	-	-	0	-	-	-	-
COc1cc(C(=O)Nc2cccc(-c3nc4ncccc4o3)c2C)cc(OC)c1OC	0	0	0	0	0	0	-	-
COc1ccccc1CN(C)C(=O)C(c1ccccc1)c1ccccc1	0	0	11	0	0	0	30	0
Cc1ccccc1NC(=S)N(Cc1cccs1)C1CCCCC1	0	0	0	0	0	0	-	-
CN(C1CCCCC1)S(=O)(=O)c1ccc2c(c1)c(=O)c(C(=O)NCCN1CCCC1)cn2C	0	0	0	0	0	0	40	-37
CCN(CC)c1ccc2nc3c4ccccc4c(=O)cc-3oc2c1	0	0	0	-	0	0	-	-
COc1ccc(C(=O)CC(C(=O)O)c2ccc3c(c2)OCO3)cc1OC (centres undefined)	-	-	-	0	-	-	-	-
O=C(Cn1nc(C(F)(F)F)cc1C1CC1)Nc1ccccc1F	0	0	0	-	0	0	-	-
Cc1cc(C)c2c(c1)/C(=N\N=c1\sc3ccccc3n1C)C(=O)N2	0	0	0	0	0	0	23.5	0
Cc1cc2oc(C(=O)N(Cc3ccccc3)c3ccccn3)cc(=O)c2cc1Cl	0	0	0	0	0	0	-	-
Cc1ccc(-c2cc(C(=O)NCCCn3ccnc3)c3ccccc3n2)s1	0	0	0	0	0	0	-	-
Nc1nonc1-c1nc2ccccc2n1CC(=O)Nc1ccccc1	0	0	0	0	0	0	-	-
CCN(CC)CCCNc1nc(CN2CCOCC2)nc2sc3c(c12)CCC3	0	0	7.7	0	0	0	59	-57
C=CCn1cc(CN2CCC(C(=O)Nc3cccc(-c4cccc(F)c4)c3)CC2)c(C)n1	0	0	0	0	0	0	-	-
CCOC(=O)n1cc(C(=O)c2ccccc2O)cn1	0	0	0	0	0	0	30	-38
COc1ccc(CNCCC(c2ccc(OC)cc2)c2ccccc2OC)cc1 (centres undefined)	0	0	7.8	0	0	0	17	0
O=C(Nc1ccc(Cl)c([N+](=O)[O-])c1)Nc1nc2ccccc2s1	0	0	0	-	0	0	-	-
Brc1ccc2c(c1)OCCOCCOc1cc(Br)ccc1OCCOCCOCCO2	0	0	14	0	0	0	57	0
CCCCNC(=O)c1sc(=S)n2c1[nH]c(=O)c1ccc(C(=O)NCCc3ccc(OC)c(OC)c3)cc12	0	0	0	0	0	0	-	-
SMILES	T cell HTS	p-CIP stab down	CHT PAM	Pemphigus Ab inh	CHT inh	GPR7 antag	CHT act confirm	HEK293 MP dye
Cc1ccc(N2C(=O)C3NN=C(C(=O)OCc4ccccc4)C3C2=O)cc1 (centres undefined)	0	0	0	0	0	0	-	-
Cc1ccccc1CSCC1Nc2ccc(C(=O)NCCc3ccccc3)cc2NC1=O (centres undefined)	-	-	-	0	-	-	-	-
COc1ccc(/C=C/C(=O)NC(C)CCc2ccccc2)cc1 (centres undefined)	0	0	0	0	0	0	35	0
CCOC(=O)c1c[nH]c2c(Cl)c(Cl)ccc2c1=O	0	0	0	86	0	0	39	-37
CCOC(=O)c1cc2c(=O)n3ccccc3nc2n(Cc2ccco2)c1=NC(=O)c1ccc(OC)cc1OC	0	0	0	0	0	0	20.9	-25.5
CC(C)(C)OC(=O)NCCCCCc1nnc(SCc2cccc(F)c2)o1	0	0	8.31	-	0	0	0	0
Cc1cc(NS(=O)(=O)c2ccc(NC(=S)NC(=O)c3ccc(Cl)cc3Cl)cc2)no1	0	0	0	0	0	0	-	-
CC1CCN(Cc2c(C(=O)N/N=C/c3ccc(C(C)(C)C)cc3)nnn2-c2nonc2N)CC1	0	0	7	0	0	0	14	0
O=C1NC(Cc2ccccc2)c2nc3ccc(F)cc3c(=O)n2-c2cc(Cl)ccc21 (centres undefined)	0	-	-	-	-	-	-	-
Cc1nc(Nc2ccc(S(N)(=O)=O)cc2)sc1-c1ccccc1	0	0	0	0	0	0	-	-
CC1CCCC(C)N1C(=O)CN1C(=O)NC2(CCCCCC2)C1=O (centres undefined)	-	-	-	0	-	-	-	-
Cc1ccc(OCC(=O)NNC(=O)c2ccc(F)c(S(=O)(=O)N3CCOCC3)c2)cc1C	-	-	-	0	-	-	-	-
O=C(NCc1ccc(Cl)cc1)c1ncn[nH]1	0	0	0	0	0	0	-	-
Nc1ccc(Br)c[n+]1Cc1cccc2cccnc12	0	0	0	0	0	0	34.0	-46
CCN(CC)c1ccc2cc(C(C)=O)c(=O)oc2c1	0	0	0	0	0	0	-	-
CCCCCCn1c(CN2CCN(Cc3ccccc3)CC2)nc2c1c(=O)n(C)c(=O)n2C	0	0	0	0	0	0	24	0
N#CC1(Cc2ccc([N+](=O)[O-])cc2)c2ccccc2C=CN1C(=O)c1ccccc1 (centres undefined)	0	0	0	0	0	0	27	0
COc1cc(OC)cc(C(=O)N2CCN(S(=O)(=O)c3ccc4c(c3)OCCO4)CC2)c1	-	-	-	0	-	-	-	-
Cc1nonc1OCCNc1ccc([N+](=O)[O-])cc1	0	0	0	0	0	0	-	-
Cc1cc(O)cc2c1C1CCC3(C)C(=O)CCC3C1C=C2 (centres undefined)	-	-	-	0	-	-	-	-
C=CCOc1cccc(/C=N/NC(=O)CN(c2cc(Cl)ccc2OC)S(=O)(=O)c2ccc(C)c([N+](=O)[O-])c2)c1	0	0	0	0	0	0	0	0
C=CCn1c(SCC(=O)NC2CCCC2)nc2ccccc21	-	-	-	0	-	-	-	-
CC(C)CC(c1nnnn1C(C)C)N1CCN(C(=O)c2ccco2)CC1 (centres undefined)	0	-	0	0	0	-	-	-
Cc1cccc(N(C)S(=O)(=O)c2ccc(-c3cc(C)no3)s2)c1	0	0	0	0	0	0	39.4	0
